From article PMC6379856 (ACS Chemical Biology, 2019)

Key:
endogenous PLA2G16 = target: T1, endogenous PLA2G16 (Mus musculus, UniProt Q8R3U1); test: Competitive ABPP with MB064 in cytosol proteome of mouse WAT and BAT; assay type: biochemical; details: 10 μM
T1 sequence (Q8R3U1 1-162): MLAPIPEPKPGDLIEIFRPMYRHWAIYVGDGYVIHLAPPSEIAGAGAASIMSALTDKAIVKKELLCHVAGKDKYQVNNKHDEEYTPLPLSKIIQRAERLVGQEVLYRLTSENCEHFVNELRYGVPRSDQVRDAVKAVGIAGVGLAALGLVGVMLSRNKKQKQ
How it was run: (§1)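 Cytosol proteomes from freshly isolated mouse white and brown adipose tissue were preincubated with test compound (10 µM) or DMSO. They were then labelled with probe MB064, resolved by SDS-PAGE and fluorescence-scanned. The gels were Western blotted with an anti-PLA2G16 antibody to locate native PLA2G16.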

[1] = tested on: endogenously expressed serine hydrolases in mouse brain; test: Competitive gel-based ABPP in mouse brain proteomes with FP-TAMRA and MB064; assay type: biochemical
How it was run: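 Mouse brain membrane and cytosol proteomes were treated with DMSO or test compound at 10 µM. Each was then labelled with MB064 or FP-TAMRA and resolved by SDS-PAGE with fluorescent scanning. Coomassie staining served as the protein loading control.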

RARRES3 = target: T2, RARRES3 (Homo sapiens, UniProt Q9UL19); test: Competitive ABPP with probe MB064, cytosol proteome of transfected HEK293T cells; assay type: biochemical
T2 sequence (Q9UL19 1-164): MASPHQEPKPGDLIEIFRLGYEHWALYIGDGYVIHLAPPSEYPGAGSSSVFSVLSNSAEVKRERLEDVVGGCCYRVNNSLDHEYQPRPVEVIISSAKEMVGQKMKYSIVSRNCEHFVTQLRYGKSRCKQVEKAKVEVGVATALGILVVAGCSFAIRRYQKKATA

PLA2G16 [2] = target: T3, PLA2G16 (Homo sapiens, UniProt P53816); test: as above; assay type: biochemical
T3 sequence (P53816 1-162): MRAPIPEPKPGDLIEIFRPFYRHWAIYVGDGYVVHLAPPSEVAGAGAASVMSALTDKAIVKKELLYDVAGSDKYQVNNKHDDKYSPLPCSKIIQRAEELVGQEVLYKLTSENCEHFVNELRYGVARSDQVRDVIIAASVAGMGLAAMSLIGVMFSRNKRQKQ

[3] = tested on: other proteins in brown and white adipose tissue; assay type: biochemical, mouse; details: 10 μM, probe MB064
How it was run: as §1

HepG2 cells = test: Oleic acid-induced lipid droplet formation; assay type: cell-based, human; details: 10 μM, 24 h, oleic acid 100 μM
How it was run: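 HepG2 cells were given oleic acid (100 µM, 24 h) to induce steatosis and treated in situ with test compound (10 µM, 24 h). Lipid droplets were stained with Adipored. Significance was assessed by Student's t-test.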

iNAT = target: T4, iNAT (Homo sapiens, UniProt Q96KN8); test: Competitive ABPP with probe MB064, cytosol proteome of transfected HEK293T cells; assay type: biochemical
T4 sequence (Q96KN8 1-279): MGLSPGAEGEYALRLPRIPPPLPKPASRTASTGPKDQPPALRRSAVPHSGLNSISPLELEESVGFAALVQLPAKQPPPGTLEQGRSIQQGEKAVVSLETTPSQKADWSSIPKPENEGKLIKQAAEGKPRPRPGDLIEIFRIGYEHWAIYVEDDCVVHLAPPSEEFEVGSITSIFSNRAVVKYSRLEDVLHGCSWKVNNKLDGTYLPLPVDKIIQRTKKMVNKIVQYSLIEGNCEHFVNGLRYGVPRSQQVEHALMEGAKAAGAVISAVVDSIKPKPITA

PLA2G16 [4] = target: T3, PLA2G16; test: PC-A2 fluorescent substrate assay; assay type: biochemical
How it was run: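 HEK293T cells overexpressing human PLA2G16 supplied the cytosol proteome used as enzyme source. Test compound was tested over a concentration range in the fluorescent PC-A2 phospholipid substrate assay. Dose–response curves were generated (n = 3).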

[5] = tested on: U2OS cells transfected with human PLA2G16; assay type: cell-based; details: 10 μM, 4 or 8 h, serum-free, in situ
How it was run: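 U2OS cells transfected with human PLA2G16 were exposed in situ, under serum-free conditions, to DMSO vehicle or test compound at 10 µM for 4 or 8 h. Arachidonic acid levels were then measured. Significance was assessed by Student's t-test.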

O=C(CCc1ccc(Cl)cc1)C(=O)NCCc1ccccc1 [Compound 1, 4-(4-chlorophenyl)-2-oxo-N-phenethylbutan-amide]
labeling of native PLA2G16 by MB064 (endogenous PLA2G16): completely abolished
labeling of proteins in mouse brain targeted by FP-TAMRA or MB064 ([1]; 10 μM, mouse brain membrane and cytosol proteome): did not reduce the labeling of any proteins
IC50 (RARRES3): 631 nM
PLA2G16 labeling by MB064 (library screen) (PLA2G16 [2]; inhibitor at 10 μM, competitive ABPP): almost completely abolished
labeling of other proteins in brown and white adipose tissue [3]: not affected

O=C(CCCc1ccccc1)C(=O)NCCc1ccc(Oc2ccc(C(F)(F)F)cn2)cc1 [LEI110, 2-oxo-5-phenyl-N-(4-((5-(trifluoromethyl)pyridin-2-yl)oxy)-phenethyl)pentanamide]
lipid droplet formation induced by oleic acid (HepG2 cells): reduction in lipid droplet formation
IC50 (iNAT): 25.1 nM
labeling of native PLA2G16 by MB064 (endogenous PLA2G16): completely abolished
Ki (PLA2G16 [4]): 20 nM
PLA2G16-induced increase in arachidonic acid [5]: almost completely abolished
selectivity over brain serine hydrolases ([1]; gel-based ABPP assay (Figure S7)): selective
IC50 (RARRES3): 158 nM
increase in potency compared to compound 1 in the ABPP-assay (PLA2G16 [2]; PLA2G16): 10 fold
labeling of other proteins in brown and white adipose tissue [3]: not affected
